Activity calls are given as the source filed them. No cut-off for these calls is given here.
How the values were obtained:
MDA-MB-231 [1] = assay: Up regulation of CDH1 mRNA expression in human MDA-MB-231 cells at 50 to 200 nM measured after 24 hrs by RT-PCR analysis; type: functional, cell-based; details: dose 50-200 nM
[2] = Selectivity ratio of IC50 for human MCF-10A cells to IC50 for human HCT-116 cells; type: toxicity; details: MCF-10A cells versus HCT-116 cells, read-out: Ratio IC50
MDA-MB-231 [3] = assay: Up regulation of CDH1 expression in human MDA-MB-231 cells at 50 to 200 nM measured after 48 hrs by Western blot analysis; type: functional, cell-based; details: dose 50-200 nM
Method in brief: (§1)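 MDA-MB-231 cells exposed to compound for 48 h; lysates in 2× SDS sample buffer with orthovanadate and NaF, protein by BCA. 5–20 μg resolved on 8–15% SDS-PAGE, PVDF, BSA block, probed for E-cadherin, N-cadherin, ZEB1, vimentin; ECL detection, β-actin internal control, band densitometry. Mean ± SD (n = 3), three experiments.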

MDA-MB-231 [4] = assay: Down regulation of ZEB1 expression in human MDA-MB-231 cells at 50 to 200 nM measured after 48 hrs by Western blot analysis; type: functional, cell-based; details: dose 50-200 nM; method in brief: as §1
[5] = biological target: Histone-lysine N-methyltransferase, H3 lysine-79 specific (Homo sapiens) (UniProt Q8TEK3); assay: Inhibition of human N-terminal GST-tagged DOT1L (2 to 416 residues) expressed in Escherichia coli at 200 nM using DOT1L substrate measured after 2 hrs in presence of SAM by ELISA
Chain of Histone-lysine N-methyltransferase, H3 lysine-79 specific (Homo sapiens) (Q8TEK3 whole entry, looked up, the tested form may be a part): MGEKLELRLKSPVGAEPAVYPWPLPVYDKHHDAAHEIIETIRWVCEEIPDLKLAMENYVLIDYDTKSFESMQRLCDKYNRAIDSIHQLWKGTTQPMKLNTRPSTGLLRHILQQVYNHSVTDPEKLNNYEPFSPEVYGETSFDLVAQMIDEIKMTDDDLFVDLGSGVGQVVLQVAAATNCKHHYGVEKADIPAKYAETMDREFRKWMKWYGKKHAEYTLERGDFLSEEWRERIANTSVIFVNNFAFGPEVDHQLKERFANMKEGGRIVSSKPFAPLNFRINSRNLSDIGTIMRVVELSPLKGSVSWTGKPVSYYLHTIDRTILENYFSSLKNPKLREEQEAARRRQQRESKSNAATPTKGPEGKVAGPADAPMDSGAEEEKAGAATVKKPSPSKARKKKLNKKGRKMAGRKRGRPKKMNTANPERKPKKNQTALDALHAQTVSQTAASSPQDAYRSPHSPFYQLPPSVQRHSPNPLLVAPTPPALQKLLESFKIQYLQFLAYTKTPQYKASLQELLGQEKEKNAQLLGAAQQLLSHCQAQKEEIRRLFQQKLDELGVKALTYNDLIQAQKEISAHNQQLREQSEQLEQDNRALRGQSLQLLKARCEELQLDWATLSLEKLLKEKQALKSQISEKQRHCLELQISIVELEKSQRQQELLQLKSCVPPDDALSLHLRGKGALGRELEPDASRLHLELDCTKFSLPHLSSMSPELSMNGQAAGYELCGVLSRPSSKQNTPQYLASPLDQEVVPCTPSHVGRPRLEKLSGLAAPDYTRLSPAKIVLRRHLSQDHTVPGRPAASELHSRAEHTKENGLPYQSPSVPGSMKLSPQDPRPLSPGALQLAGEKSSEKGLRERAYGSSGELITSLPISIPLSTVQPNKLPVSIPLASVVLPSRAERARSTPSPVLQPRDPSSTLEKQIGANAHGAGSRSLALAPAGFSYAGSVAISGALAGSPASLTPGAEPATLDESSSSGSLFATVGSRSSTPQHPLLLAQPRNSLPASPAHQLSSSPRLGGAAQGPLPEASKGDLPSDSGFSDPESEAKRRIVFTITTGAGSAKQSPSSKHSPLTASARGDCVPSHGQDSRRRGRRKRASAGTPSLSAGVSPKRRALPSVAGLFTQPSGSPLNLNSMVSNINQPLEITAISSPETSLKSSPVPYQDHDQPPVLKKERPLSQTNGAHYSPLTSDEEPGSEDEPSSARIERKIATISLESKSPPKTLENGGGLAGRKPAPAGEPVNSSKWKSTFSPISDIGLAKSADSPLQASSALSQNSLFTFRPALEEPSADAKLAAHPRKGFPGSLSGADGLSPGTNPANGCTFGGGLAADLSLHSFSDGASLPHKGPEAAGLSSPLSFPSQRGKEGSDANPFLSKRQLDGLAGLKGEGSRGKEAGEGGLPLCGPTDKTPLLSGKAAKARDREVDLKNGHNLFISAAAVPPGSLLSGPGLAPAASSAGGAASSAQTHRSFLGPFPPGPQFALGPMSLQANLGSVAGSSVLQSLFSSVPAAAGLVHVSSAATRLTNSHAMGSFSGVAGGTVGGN
Method in brief: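 Cell-free DOT1L enzyme activity assay using 500 ng DOT1L per well. Compound was incubated 2 h before read-out. EPZ-5676 (100 nM) was the positive control. Mean ± SD (n = 3), representative of three separate experiments.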

MDA-MB-231 [6] = assay: Antitumor activity against human MDA-MB-231 cells xenografted in BALB/c nu mouse assessed as reduction in tumor weight at 5 to 15 mg/kg, ip administered thrice per week for 38 days measured 1 week post last dose; type: functional, organism-based; details: dose 5-15 mg/kg, time 45.0 day
Method in brief: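 Female BALB/c-nu mice (5–6 wk) given 1 × 10⁷ luciferase-expressing MDA-MB-231 cells in 50:50 DMEM/Matrigel into the fourth fat pad; randomized after 10 days (six per group). Dosed ip in EtOH/Cremophor/saline (5:5:90) three times weekly for 38 days. Tumor L, W, H measured by caliper, volume = LWH/2; body weight weekly; tumors excised and weighed at termination.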

[7] = Toxicity in human MDA-MB-231 cells xenografted BALB/c nu mouse assessed as change in body weight at 5 to 15 mg/kg, ip administered thrice per week for 38 days measured once per week during compound dosing; type: organism-based; details: in vivo, 912 h, dose 5-15 mg/kg, time 38 day
Method in brief: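 Female BALB/c-nu mice, 5–6 weeks old, received 1 × 10⁷ luciferase-expressing MDA-MB-231 cells in 50:50 DMEM/Matrigel into the fourth fat pad. At day 10, mice were randomized into groups of six. Dosing was i.p. three times weekly for 38 days, in vehicle EtOH/Cremophor/saline 5:5:90. Body weight was recorded weekly, and toxicity was judged by lethality and weight loss.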

MCF-10A = assay: Cytotoxicity against human MCF-10A cells assessed as reduction in cell viability by SRB assay; type: cell-based
Method in brief: (§2)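 Cells seeded in 96-well plates and exposed to compounds for the stated times. Zero-day controls were incubated 30 min. Cells were fixed and stained with 0.4% SRB in 1% acetic acid, and bound dye was dissolved in 10 mM Tris (pH 10.0). A515 was read, and IC50 was calculated by non-linear regression.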

MDA-MB-231 [8] = assay: Antiinvasive activity in human MDA-MB-231 cells assessed as reduction in cell invasion through matrigel-coated chamber after 24 hrs by diff-quik staining based microscopic analysis; type: functional; details: dose 50-400 nM
Method in brief: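 MDA-MB-231 cells pretreated with compound (50–400 nM) for 24 h, harvested into serum-free medium and plated at 0.5–1 × 10⁶ cells/chamber on transwell inserts (8 μm pores) coated with type I collagen and 1:20 Matrigel/PBS; 30% FBS medium as chemoattractant below. After 24 h, invaded cells fixed, Diff-Quik stained, counted in 5 random fields at 200×; three separate experiments.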

MDA-MB-231 [9] = assay: Down regulation of VIM expression in human MDA-MB-231 cells at 50 to 200 nM measured after 48 hrs by Western blot analysis; type: functional, cell-based; details: dose 50-200 nM; method in brief: as §1
SK-HEP1 = assay: Cytotoxicity against human SK-HEP1 cells assessed as reduction in cell viability by SRB assay; type: functional, cell-based; method in brief: as §2
MDA-MB-231 [10] = assay: Antimetastatic activity against human MDA-MB-231 cells xenografted in ip dosed BALB/c nu mouse assessed as up regulation of E-cadherin expression in tumor tissue administered thrice per week for 38 days measured 1 week post last dose by Western blot analysis; type: functional, organism-based; details: dose 5-15 mg/kg, time 45.0 day
Method in brief: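 Frozen tumor portions from the orthotopic MDA-MB-231 nude mouse study homogenized in complete lysis buffer; protein by Bradford assay. Western blotting for H3K79me2, E-cadherin and vimentin, β-actin internal control, band intensities semi-quantified; three separate experiments.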

MDA-MB-231 [11] = assay: Antitumor activity against human MDA-MB-231 cells xenografted in BALB/c nu mouse assessed as down regulation of Ki67 expression in tumor tissue at 5 to 15 mg/kg, ip administered thrice per week for 38 days measured 1 week post last dose by H and E staining based immunohistochemical analysis; type: functional, organism-based; details: dose 5-15 mg/kg, time 45.0 day
Method in brief: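 Tumors and lungs from orthotopic MDA-MB-231/Luc nude mice (ip dosing three times weekly, 38 days) fixed in 4% PFA, paraffin-embedded, sectioned, antigen-retrieved. Lungs H&E-stained for metastatic cells; tumor sections immunostained for Ki67, H3K79me2, E-cadherin, vimentin with HRP detection, hematoxylin counterstain, imaged at 200×.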

A549 = assay: Cytotoxicity against human A549 cells assessed as reduction in cell viability by SRB assay; type: functional, cell-based; method in brief: as §2
MDA-MB-231 [12] = assay: Antimetastatic activity against human MDA-MB-231 cells xenografted in BALB/c nu mouse assessed as reduction in luciferase signal in lung tissue at 5 to 15 mg/kg, ip administered thrice per week for 38 days measured 1 week post last dose by luciferase based imaging analysis; type: functional, organism-based; details: dose 5-15 mg/kg, time 45.0 day
Method in brief: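 Orthotopic luciferase-expressing MDA-MB-231 model in female BALB/c-nu mice, ip dosing in EtOH/Cremophor/saline (5:5:90) three times weekly for 38 days. One week later anesthetized mice imaged by IVIS 15 min after D-luciferin (150 mg/kg in PBS); lungs and other organs then excised and imaged ex vivo.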

MDA-MB-231 [13] = assay: Antimigratory activity in human MDA-MB-231 cells assessed as suppression of wound closure after 24 hrs by microscopic analysis; type: functional, cell-based; details: dose 50-400 nM
Method in brief: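 MDA-MB-231 monolayers at 80–90% confluence scratched with a pipette tip, washed with PBS, then kept 24 h in medium with 1% FBS plus compound at various concentrations. Wounds photographed at 0 and 24 h; area measured by image analysis and expressed as wound healing (%) relative to the 0 h area. Mean ± SD (n = 3), three separate experiments.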

MDA-MB-231 [14] = assay: Down regulation of VIM mRNA expression in human MDA-MB-231 cells at 50 to 200 nM measured after 24 hrs by RT-PCR analysis; type: functional, cell-based; details: dose 50-200 nM
[15] = Selectivity ratio of IC50 for human MCF-10A cells to IC50 for human A549 cells; type: toxicity; details: MCF-10A cells versus A549 cells, read-out: Ratio IC50

With `O=C(NCC[Se][Se]CCNC(=O)/C(Cc1ccccc1)=N/O)/C(Cc1ccccc1)=N/O` the Activity (MDA-MB-231 [1]) was “Active”, the selectivity ratio [2] was over 100 and the Activity (MDA-MB-231 [3]) was “Active”. The Activity (MDA-MB-231 [4]) was “Active”, the inhibition [5] was “Active” and the Activity (MDA-MB-231 [6]) was “Active”. For the same molecule, the Activity [7] was “Non-Toxic”, the IC50 (MCF-10A) was 18.1 µM and the Activity (MDA-MB-231 [8]) was “Dose-dependent effect”. The Activity (MDA-MB-231 [9]) was “Active”, the IC50 (SK-HEP1) was 0.12 µM and the Activity (MDA-MB-231 [10]) was “Dose-dependent effect”. The Activity (MDA-MB-231 [11]) was “Active”, the IC50 (A549) was 0.08 µM and the Activity (MDA-MB-231 [12]) was “Active”. The Activity (MDA-MB-231 [13]) was “Dose-dependent effect”, the Activity (MDA-MB-231 [14]) was “Active” and the selectivity ratio [15] was over 100.
